Columns and labels:
[1] = biological target: Angiotensin-converting enzyme (Homo sapiens, UniProt P12821); experiment: Inhibition of human recombinant ACE by fluorimetry
Neprilysin = biological target: T1, Neprilysin (Sus scrofa, UniProt P19621); experiment: Inhibition of pig kidney NEP by fluorimetry
T1 sequence (P19621 whole entry): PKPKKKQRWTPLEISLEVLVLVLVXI
Procedure, shortened: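 Fluorescence was read at λex 340 nm and λem 530 nm. IC50 was derived from inhibition curves, and the assay was validated with a reference inhibitor IC50.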

[2] = biological target: T2, Endothelin-converting enzyme 1 (Homo sapiens, UniProt P42892); experiment: Inhibition of human recombinant ECE1 by fluorimetry
T2 sequence (P42892 whole entry): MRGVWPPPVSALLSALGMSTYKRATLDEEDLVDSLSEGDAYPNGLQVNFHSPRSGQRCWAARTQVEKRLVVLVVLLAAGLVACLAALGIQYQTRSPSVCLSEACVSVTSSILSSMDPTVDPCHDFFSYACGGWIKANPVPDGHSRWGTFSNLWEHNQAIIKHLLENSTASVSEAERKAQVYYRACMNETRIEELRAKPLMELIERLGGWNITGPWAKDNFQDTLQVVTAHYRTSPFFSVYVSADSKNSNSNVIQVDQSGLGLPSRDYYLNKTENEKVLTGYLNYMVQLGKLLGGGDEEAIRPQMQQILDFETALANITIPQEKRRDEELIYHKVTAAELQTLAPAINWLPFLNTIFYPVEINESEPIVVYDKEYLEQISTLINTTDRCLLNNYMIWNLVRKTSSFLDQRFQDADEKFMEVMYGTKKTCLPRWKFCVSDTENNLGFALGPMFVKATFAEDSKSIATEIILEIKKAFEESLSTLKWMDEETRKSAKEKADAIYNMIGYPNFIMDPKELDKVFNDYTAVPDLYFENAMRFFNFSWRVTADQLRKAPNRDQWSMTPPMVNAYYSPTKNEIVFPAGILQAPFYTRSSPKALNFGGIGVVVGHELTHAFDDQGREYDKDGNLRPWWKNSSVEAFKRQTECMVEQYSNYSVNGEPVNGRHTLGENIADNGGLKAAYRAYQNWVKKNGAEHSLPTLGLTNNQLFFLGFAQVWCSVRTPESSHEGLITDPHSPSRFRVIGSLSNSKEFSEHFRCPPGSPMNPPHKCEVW

Chain of Angiotensin-converting enzyme (P12821 whole entry): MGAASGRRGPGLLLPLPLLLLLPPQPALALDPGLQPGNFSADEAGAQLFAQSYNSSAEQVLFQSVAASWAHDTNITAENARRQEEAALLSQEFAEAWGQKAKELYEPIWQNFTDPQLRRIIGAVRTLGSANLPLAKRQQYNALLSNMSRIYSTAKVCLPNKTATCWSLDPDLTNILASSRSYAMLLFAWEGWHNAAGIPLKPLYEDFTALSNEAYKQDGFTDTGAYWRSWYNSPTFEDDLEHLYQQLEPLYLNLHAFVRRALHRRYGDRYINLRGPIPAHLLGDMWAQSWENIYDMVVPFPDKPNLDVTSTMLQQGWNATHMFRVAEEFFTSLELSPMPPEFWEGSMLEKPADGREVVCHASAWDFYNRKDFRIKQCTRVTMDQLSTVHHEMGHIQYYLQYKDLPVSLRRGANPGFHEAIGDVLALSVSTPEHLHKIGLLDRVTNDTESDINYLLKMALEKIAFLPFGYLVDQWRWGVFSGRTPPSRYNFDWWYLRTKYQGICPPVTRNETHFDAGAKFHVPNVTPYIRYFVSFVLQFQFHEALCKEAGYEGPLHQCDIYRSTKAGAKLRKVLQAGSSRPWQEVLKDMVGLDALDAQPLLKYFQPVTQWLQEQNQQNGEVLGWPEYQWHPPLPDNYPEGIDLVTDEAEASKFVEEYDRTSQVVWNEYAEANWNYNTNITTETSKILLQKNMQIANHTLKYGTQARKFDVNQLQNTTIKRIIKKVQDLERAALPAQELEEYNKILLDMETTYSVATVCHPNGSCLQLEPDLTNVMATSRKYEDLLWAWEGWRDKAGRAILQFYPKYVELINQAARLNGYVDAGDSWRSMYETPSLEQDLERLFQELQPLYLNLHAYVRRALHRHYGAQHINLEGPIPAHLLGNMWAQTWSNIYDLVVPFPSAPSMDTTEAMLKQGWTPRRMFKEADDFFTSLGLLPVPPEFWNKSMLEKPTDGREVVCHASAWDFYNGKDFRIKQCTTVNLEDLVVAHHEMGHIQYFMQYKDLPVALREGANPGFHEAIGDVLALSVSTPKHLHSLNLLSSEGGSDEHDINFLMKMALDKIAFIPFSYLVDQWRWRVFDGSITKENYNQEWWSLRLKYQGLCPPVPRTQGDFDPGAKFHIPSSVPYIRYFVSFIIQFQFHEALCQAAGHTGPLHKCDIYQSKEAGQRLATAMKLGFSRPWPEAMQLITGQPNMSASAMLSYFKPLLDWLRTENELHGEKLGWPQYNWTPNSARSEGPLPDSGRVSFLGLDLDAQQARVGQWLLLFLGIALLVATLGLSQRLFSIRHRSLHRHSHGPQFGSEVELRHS

| SMILES | IC50 [1] | IC50 (Neprilysin) | IC50 [2] |
| --- | --- | --- | --- |
| CC(C)CC(S)CC(=O)NC(Cc1ccccc1)C(=O)O (stereo not drawn) | > 10000 nM | 41 nM | > 10000 nM |
| CC(C)CC(S)CC(=O)NC(Cc1ccccc1)C(=O)NC(Cc1ccc(O)cc1)C(=O)O (stereo not drawn) |  | 50 nM |  |
| O=C(CC(S)C(F)(F)F)NC(Cc1ccc(O)cc1)C(=O)O (stereo not drawn) | 160 nM | 80 nM | > 10000 nM |
| O=C(CC(S)C(F)(F)F)NC(Cc1ccc(F)cc1)C(=O)O (stereo not drawn) | 300 nM | 230 nM | > 10000 nM |
| O=C(CC(S)C(F)(F)F)NC(Cc1c[nH]c2ccccc12)C(=O)O (stereo not drawn) | 400 nM | 580 nM | > 10000 nM |
| O=C(CC(S)C(F)(F)C(F)(F)F)NC(Cc1ccccc1)C(=O)O (stereo not drawn) | 1010 nM | 1150 nM | 2420 nM |
| O=C(CC(S)C(F)(F)F)NC(Cc1ccccc1)C(=O)NC(Cc1ccc(O)cc1)C(=O)O (stereo not drawn) | 280 nM | 430 nM | > 10000 nM |
| O=C(CC(S)C(F)(F)F)NC(Cc1ccccc1)C(=O)O (stereo not drawn) | 830 nM | 300 nM | > 10000 nM |
| O=C(O)CNC(=O)C(CS)Cc1ccccc1 (stereo not drawn) [THIORPHAN] |  | 6.2 nM |  |

— ChEMBL document CHEMBL1154033, “Synthesis and enzymatic evaluation of novel partially fluorinated thiol dual ACE/NEP inhibitors” (Bioorg Med Chem Lett, 2009)
